Results from ChEMBL document CHEMBL2417403, “N-terminal guanidinylation of TIPP (Tyr-Tic-Phe-Phe) peptides results in major changes of the opioid activity profile” (Bioorg Med Chem Lett, 2013).
Where a SMILES comes first, the peptide text is derived from it.

What was measured:
[1] = target: Delta-type opioid receptor (Mus musculus) (UniProt P32300); assay: Antagonist activity at delta opioid receptor in mouse vas deferens assessed as inhibition of electrically-stimulated muscle contraction
How it was run: (§1)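 Mouse vas deferens bioassay, delta-representative tissue. Agonist potency was expressed as IC₅₀ and antagonist activity as a Ke value.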

Mu-type opioid receptor [2] = target: Mu-type opioid receptor (Cavia porcellus, UniProt P97266); assay: Agonist activity at mu opioid receptor in guinea pig ileum assessed as […] of electrically-stimulated muscle contraction; type: tissue-based
Sequence of Mu-type opioid receptor (Cavia porcellus, UniProt P97266) (P97266 whole entry): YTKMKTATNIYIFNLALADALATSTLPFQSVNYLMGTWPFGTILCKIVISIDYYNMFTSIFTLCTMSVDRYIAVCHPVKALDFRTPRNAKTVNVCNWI

[3] = target: Delta-type opioid receptor (Mus musculus) (UniProt P32300); assay: Partial agonist activity at delta opioid receptor in mouse vas deferens assessed as inhibition of electrically-stimulated muscle contraction; how it was run: as §1
[4] = target: mu/kappa opioid receptor (Cavia porcellus) (UniProt P41144+P97266); assay: Partial agonist activity at mu/kappa opioid receptor in guinea pig ileum assessed as inhibition of electrically-stimulated muscle contraction; type: tissue-based
Sequence of mu/kappa opioid receptor (Cavia porcellus) (P41144 whole entry, looked up): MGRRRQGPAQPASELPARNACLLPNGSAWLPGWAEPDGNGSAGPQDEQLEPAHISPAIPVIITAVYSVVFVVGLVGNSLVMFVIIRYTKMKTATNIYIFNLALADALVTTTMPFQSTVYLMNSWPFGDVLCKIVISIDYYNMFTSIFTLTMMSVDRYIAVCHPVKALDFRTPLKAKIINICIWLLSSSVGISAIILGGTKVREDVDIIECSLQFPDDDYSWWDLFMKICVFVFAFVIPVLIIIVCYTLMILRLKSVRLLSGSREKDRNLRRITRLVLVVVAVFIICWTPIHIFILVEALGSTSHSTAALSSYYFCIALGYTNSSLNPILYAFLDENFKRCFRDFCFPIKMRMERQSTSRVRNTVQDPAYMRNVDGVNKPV
Sequence of mu/kappa opioid receptor (Cavia porcellus) (P97266 whole entry, looked up): as the sequence (P97266 whole entry) above

Rattus norvegicus = species: Rattus norvegicus; assay: Selectivity ratio of Ki for mu opioid receptor in rat brain membranes to Ki for delta opioid receptor in rat brain membranes; type: cell membranes
Mu-type opioid receptor [5] = target: Mu-type opioid receptor (Rattus norvegicus, UniProt P33535); assay: Displacement of [3H]DAMGO from mu opioid receptor in rat brain membranes; type: cell membranes
Sequence of Mu-type opioid receptor (Rattus norvegicus, UniProt P33535) (P33535 whole entry): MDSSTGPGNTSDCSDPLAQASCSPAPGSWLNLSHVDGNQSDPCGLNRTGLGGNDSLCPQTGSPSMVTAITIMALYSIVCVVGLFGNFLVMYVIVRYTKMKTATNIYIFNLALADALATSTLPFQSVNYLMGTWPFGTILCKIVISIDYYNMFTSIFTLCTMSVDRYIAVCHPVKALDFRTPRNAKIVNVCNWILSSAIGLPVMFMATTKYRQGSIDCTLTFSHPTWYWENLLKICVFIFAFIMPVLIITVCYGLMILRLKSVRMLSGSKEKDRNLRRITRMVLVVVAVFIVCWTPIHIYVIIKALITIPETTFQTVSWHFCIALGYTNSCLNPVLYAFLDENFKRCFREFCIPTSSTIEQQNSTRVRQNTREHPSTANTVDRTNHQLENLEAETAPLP
How it was run: (§2)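 Competitive displacement of tritiated radioligands, with affinities reported as Ki. Mu sites were labelled with [³H]DAMGO and delta sites with [³H]DSLET, both on rat brain membranes. Kappa sites were labelled with [³H]U69,593 on guinea pig brain membranes.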

[6] = target: Delta-type opioid receptor (Rattus norvegicus, UniProt P33533); assay: Displacement of [3H]DSLET from delta opioid receptor in rat brain membranes; type: cell membranes; how it was run: as §2
Sequence of Delta-type opioid receptor (P33533 whole entry): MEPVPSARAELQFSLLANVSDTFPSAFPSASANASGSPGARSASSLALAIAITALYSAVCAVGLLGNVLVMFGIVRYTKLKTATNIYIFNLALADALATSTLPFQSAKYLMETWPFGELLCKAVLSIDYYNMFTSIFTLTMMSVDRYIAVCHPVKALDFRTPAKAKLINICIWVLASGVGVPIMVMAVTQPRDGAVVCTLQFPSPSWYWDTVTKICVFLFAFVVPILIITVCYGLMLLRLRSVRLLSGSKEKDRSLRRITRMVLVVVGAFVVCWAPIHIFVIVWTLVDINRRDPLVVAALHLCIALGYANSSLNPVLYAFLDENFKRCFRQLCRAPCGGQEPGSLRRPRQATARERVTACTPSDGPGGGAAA

[7] = target: Kappa-type opioid receptor (Cavia porcellus, UniProt P41144); assay: Displacement of [3H]U69,593 from kappa opioid receptor in guinea pig brain membranes; type: cell membranes, Membrane; how it was run: as §2
Sequence of Kappa-type opioid receptor (P41144 whole entry): as the sequence (P41144 whole entry, looked up) above

[8] = Selectivity ratio of Ki for kappa opioid receptor in guinea pig brain membranes to Ki for delta opioid receptor in rat brain membranes; type: cell membranes

Sequence of Delta-type opioid receptor (Mus musculus) (P32300 whole entry): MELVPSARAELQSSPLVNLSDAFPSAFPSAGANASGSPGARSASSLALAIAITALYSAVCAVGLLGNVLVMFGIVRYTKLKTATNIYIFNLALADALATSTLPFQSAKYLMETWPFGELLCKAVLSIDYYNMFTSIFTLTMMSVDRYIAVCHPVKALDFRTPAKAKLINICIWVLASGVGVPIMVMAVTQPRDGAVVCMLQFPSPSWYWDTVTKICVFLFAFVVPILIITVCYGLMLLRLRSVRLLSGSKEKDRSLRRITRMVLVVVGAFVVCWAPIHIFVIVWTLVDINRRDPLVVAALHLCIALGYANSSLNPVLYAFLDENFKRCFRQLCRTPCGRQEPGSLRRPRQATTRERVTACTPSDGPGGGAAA

| Structure (SMILES) | Ke [1] | Imax [3] | IC35 [3] | also measured |
| --- | --- | --- | --- | --- |
| Cc1cc(O)cc(C)c1C[C@H](N)C(=O)N1Cc2ccccc2CC1CN[C@@H](Cc1ccccc1)C(=O)N[C@@H](Cc1ccccc1)C(N)=O (some centres not stated) | 0.537 nM |  |  | IC50 (Mu-type opioid receptor [2]): 7.71 nM |
| N[C@@H](Cc1ccc(O)cc1)C(=O)N1Cc2ccccc2C[C@H]1C(=O)N[C@@H](Cc1ccccc1)C(=O)N[C@@H](Cc1ccccc1)C(=O)O (HELM PEPTIDE1{Y.[Tic].F.F}$$$$V2.0) | 480 nM |  |  |  |
| N=C(N)N[C@@H](Cc1ccc(O)cc1)C(=O)N1Cc2ccccc2C[C@H]1C(=O)N[C@@H](Cc1ccccc1)C(=O)N[C@@H](Cc1ccccc1)C(=O)O |  | 33% |  |  |
| N=C(N)N[C@@H](Cc1ccc(O)cc1)C(=O)N1Cc2ccccc2C[C@H]1CN[C@@H](Cc1ccccc1)C(=O)N[C@@H](Cc1ccccc1)C(=O)O |  | 50% |  |  |
| Cc1cc(O)cc(C)c1C[C@H](NC(=N)N)C(=O)N1Cc2ccccc2C[C@H]1C(=O)O |  | 50% |  | Imax [4]: 50% |
| Cc1cc(O)cc(C)c1C[C@H](N)C(=O)N1Cc2ccccc2C[C@H]1CN[C@@H](CCCCN)C(=O)N[C@@H](Cc1ccccc1)C(N)=O |  |  | 23.2 nM |  |
| Cc1cc(O)cc(C)c1C[C@H](NC(=N)N)C(=O)N1Cc2ccccc2C[C@H]1C(=O)N[C@@H](Cc1ccccc1)C(=O)N[C@@H](Cc1ccccc1)C(=O)O |  |  | 1.57 nM |  |
| Cc1cc(O)cc(C)c1C[C@H](N)C(=O)N1Cc2ccccc2C[C@H]1C(=O)N[C@@H](CCCCN)C(=O)N[C@@H](Cc1ccccc1)C(N)=O (HELM PEPTIDE1{[Cc1cc(O)cc(C)c1C[C@H](N)C(=O)[*:2]].[Tic].K.F.[am]}$$$$V2.0) | 2.18 nM |  |  | Ratio Ki (Rattus norvegicus): 63; IC50 (Mu-type opioid receptor [2]): 16.5 nM; Ki (Mu-type opioid receptor [5]): 19.4 nM; Ki [6]: 0.306 nM; Ki [7]: 2.23 nM; Ratio Ki [8]: 7 |
| Cc1cc(O)cc(C)c1C[C@H](NC(=N)N)C(=O)N1Cc2ccccc2C[C@H]1CN[C@@H](CCCCN)C(=O)N[C@@H](Cc1ccccc1)C(N)=O |  |  | 7.35 nM |  |
